How the values were obtained:
[1] = test system: carrageenan-induced paw edema; assay: Carrageenan-induced paw edema in mice; type: in vivo, Balb/c mice; conditions: 1 mg/kg; paw volume 0 h vs 10 h
In short: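 Female Balb/c mice were fasted overnight and dosed orally with test compound at 1, 2 or 5 mg/kg (n = 5 per group). 1% carrageenan in PBS was injected subplantar into the left hind paw. Paw volume was read by plethysmometer at 1, 3, 6, 8 and 10 h. % inhibition was calculated from edema volume in control vs treated groups.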

macrophage phagocytosis = assay: Macrophage phagocytosis by the carbon clearance method; type: in vivo, Balb/C mice (Mus musculus); conditions: mice, 1 mg/kg
In short: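 Mice received saline, test compound (1, 2, 5 mg/kg) or dexamethasone (1 mg/kg) as reference. On day 6, carbon ink suspension was injected via the tail vein. Retro-orbital blood was taken at 0 and 30 min, lysed in 0.1% sodium carbonate, and read at 675 nm. Phagocytic index was derived from OD change between the two times (n = 5).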

C[C@@H]1C[C@H]2[C@@H]3CCC4=CC(=O)C=C[C@]4(C)[C@@]3(F)[C@@H](O)C[C@]2(C)[C@@]1(O)C(=O)CO [dexamethasone]
percentage inhibition of paw edema [1]: 88.5%
phagocytic index (macrophage phagocytosis): 0.038 ± 0.002
